Reference: ChEMBL document CHEMBL3085645, “Design, synthesis and biological evaluation of phosphorodiamidate prodrugs of antiviral and anticancer nucleosides” (Eur J Med Chem, 2013)
pEC50, pIC50: −log10 of the molar value.

How the values were obtained:
[1] = test system: Human alphaherpesvirus 1; assay: Antiviral activity against Herpes simplex virus 1 KOS infected in HEL cells assessed as inhibition of virus-induced cytopathicity; format: functional, organism-based; conditions: Human alphaherpesvirus 1, KOS
[2] = Cytotoxicity against HEL cells; format: cell-based; conditions: human
[3] = test system: Human alphaherpesvirus 1; assay: Antiviral activity against acyclovir-resistant thymidine kinase-deficient Herpes simplex virus 1 KOS infected in HEL cells assessed as inhibition of virus-induced cytopathicity; format: functional, organism-based; conditions: Human alphaherpesvirus 1, KOS
[4] = test system: Felid alphaherpesvirus 1; assay: Antiviral activity against Feline herpesvirus infected in cat CRFK cells assessed as inhibition of virus-induced cytopathicity; format: functional, organism-based; conditions: Felid alphaherpesvirus 1, CRFK
[5] = test system: Human alphaherpesvirus 2; assay: Antiviral activity against Herpes simplex virus 2 G infected in HEL cells assessed as inhibition of virus-induced cytopathicity; format: functional, organism-based; conditions: Human alphaherpesvirus 2, strain G
[6] = test system: Human immunodeficiency virus 1; assay: Antiviral activity against HIV1 3B infected in human CEM cells assessed as virus-induced giant cell formation after 4 days by microscopic analysis; format: functional, organism-based; conditions: Human immunodeficiency virus 1, 3B, CCRF-CEM, 96 h
How it was run: (§1)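 CEM cells (∼3 × 10^5 cells/cm3) infected with 100 CCID50/mL of HIV-1(IIIB) or HIV-2(ROD), seeded into wells with compound dilutions. Giant cell formation examined microscopically after 4 days at 37 °C.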

[7] = test system: CCRF-CEM; assay: Cytostatic activity against human CEM cells assessed as growth inhibition after 3 days by particle counting analysis; format: functional, cell-based; conditions: 72 h
How it was run: (§2)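 Tumor cells seeded and exposed to a range of compound concentrations. Cell number counted with a particle counter after 2 days (L1210, L1210/TK) or 3 days (CEM, CEM/TK, HeLa, HeLa TK, Caco-2, Colo-320).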

[8] = test system: HeLa; assay: Cytostatic activity against human HeLa cells assessed as growth inhibition after 3 days by particle counting analysis; format: functional, cell-based; conditions: 72 h; how it was run: as §2
[9] = test system: Human immunodeficiency virus 2; assay: Antiviral activity against HIV2 ROD infected in human CEM cells assessed as virus-induced giant cell formation after 4 days by microscopic analysis; format: functional, organism-based; conditions: Human immunodeficiency virus 2, ISOLATE ROD, CCRF-CEM, 96 h; how it was run: as §1
[10] = test system: L1210; assay: Cytostatic activity against mouse L1210 cells assessed as growth inhibition after 2 days by particle counting analysis; format: functional, cell-based; conditions: L1210, 48 h; how it was run: as §2
[11] = test system: HeLa; assay: Cytostatic activity against thymidine kinase-deficient human HeLa cells assessed as growth inhibition after 3 days by particle counting analysis; format: functional, cell-based; conditions: 72 h; how it was run: as §2
[12] = test system: CCRF-CEM; assay: Cytotoxicity against human CEM cells; format: cell-based
[13] = test system: Hepatitis C virus; assay: Antiviral activity against Hepatitis C virus genotype 1b infected in human HuH7 cells assessed as inhibition of viral replication; format: functional, organism-based, Hepacivirus hominis
[14] = test system: Huh-7; assay: Cytotoxicity against human HuH7 cells; format: cell-based

| SMILES | MCC [2] | pIC50 [7] | pIC50 [8] | pIC50 [10] | pEC50 ([13]; Huh-7, read-out: EC50) | CC50 ([14]; human, huh-7, read-out: CC50) | other results |
| --- | --- | --- | --- | --- | --- | --- | --- |
| CCCCCc1ccc(-c2cc3cn([C@H]4C[C@H](O)[C@@H](COP(=O)(N[C@@H](C)C(=O)OCc5ccccc5)N[C@@H](C)C(=O)OCc5ccccc5)O4)c(=O)nc3o2)cc1 | > 100 µM |  |  |  |  |  | pEC50 [1]: < 4.00; pEC50 [3]: < 4.00; pEC50 [4]: < 4.00; pEC50 [5]: < 4.00 |
| C[C@H](NP(=O)(N[C@@H](C)C(=O)OCc1ccccc1)OC[C@@H]1C=C[C@H](n2cnc3c(NC4CC4)nc(N)nc32)C1)C(=O)OCc1ccccc1 |  | 4.72 | 4.64 | 4.27 |  |  | pEC50 [6]: 6.25; pEC50 [9]: 5.96 |
| C[C@H](NP(=O)(N[C@@H](C)C(=O)OCC(C)(C)C)OC[C@@H]1C=C[C@H](n2cnc3c(NC4CC4)nc(N)nc32)C1)C(=O)OCC(C)(C)C |  | 4.57 | 4.44 | 4.32 |  |  | pEC50 [6]: 5.82; pEC50 [9]: 5.92 |
| C[C@H](NP(=O)(N[C@@H](C)C(=O)OCc1ccccc1)OC[C@H]1O[C@@H](n2cnc(C(N)=O)c2N)[C@H](O)[C@@H]1O)C(=O)OCc1ccccc1 | > 100 µM | < 3.60 | < 3.60 | < 3.60 |  |  | pEC50 [1]: < 4.00; pIC50 [11]: < 3.60; pEC50 [3]: < 4.00; pEC50 [4]: < 4.00; pEC50 [5]: < 4.00 |
| COC(=O)[C@H](C)NP(=O)(N[C@@H](C)C(=O)OC)OC[C@H]1O[C@@H](n2cnc(C(N)=O)c2N)[C@H](O)[C@@H]1O | > 100 µM | < 3.60 | < 3.60 | ≤ 3.60 |  |  | pEC50 [1]: < 4.00; pIC50 [11]: < 3.60; pEC50 [3]: < 4.00; pEC50 [4]: < 4.00; pEC50 [5]: < 4.00 |
| Cc1cn([C@H]2C[C@H](N=[N+]=[N-])[C@@H](COP(=O)(N[C@@H](C)C(=O)OCC(C)(C)C)N[C@@H](C)C(=O)OCC(C)(C)C)O2)c(=O)[nH]c1=O |  |  |  |  |  |  | pEC50 [6]: 8.08; pEC50 [9]: 7.89; CC50 [12]: 75 µM |
| CCOc1nc(N)nc2c1ncn2[C@@H]1O[C@H](COP(=O)(N[C@@H](C)C(=O)OCC(C)(C)C)N[C@@H](C)C(=O)OCC(C)(C)C)[C@@H](O)[C@@]1(C)F |  |  |  |  | 7.30 | 73 µM |  |
| CCOc1nc(N)nc2c1ncn2[C@@H]1O[C@H](COP(=O)(N[C@H](C)C(=O)OCC(C)(C)C)N[C@H](C)C(=O)OCC(C)(C)C)[C@@H](O)[C@@]1(C)F |  |  |  |  | 6.64 | > 100 µM |  |
| C[C@H](NP(=O)(N[C@@H](C)C(=O)OCc1ccccc1)OC[C@@]1(N=[N+]=[N-])O[C@@H](n2ccc(=O)[nH]c2=O)[C@H](O)[C@@H]1O)C(=O)OCc1ccccc1 |  |  |  |  | < 4.40 | > 100 µM |  |
| C[C@H](NP(=O)(N[C@@H](C)C(=O)OCC(C)(C)C)OC[C@@]1(N=[N+]=[N-])O[C@@H](n2ccc(=O)[nH]c2=O)[C@H](O)[C@@H]1O)C(=O)OCC(C)(C)C |  |  |  |  | 4.66 | > 100 µM |  |
| C[C@H](NP(=O)(N[C@@H](C)C(=O)OCc1ccccc1)OC[C@@]1(N=[N+]=[N-])O[C@@H](n2ccc(N)nc2=O)[C@H](O)[C@@H]1O)C(=O)OCc1ccccc1 |  |  |  |  | < 4.40 | > 100 µM |  |
| C[C@H](NP(=O)(N[C@@H](C)C(=O)OCC(C)(C)C)OC[C@@]1(N=[N+]=[N-])O[C@@H](n2ccc(N)nc2=O)[C@H](O)[C@@H]1O)C(=O)OCC(C)(C)C |  |  |  |  | < 4.40 | 72 µM |  |
| C[C@H](NP(=O)(N[C@@H](C)C(=O)OCc1ccccc1)OC[C@H]1O[C@@H](n2cnc(C(N)=O)n2)[C@H](O)[C@@H]1O)C(=O)OCc1ccccc1 |  |  |  |  | < 4.00 |  | CC50 ([14]; Homo sapiens, Huh-7, read-out: EC50 (the source's name)): > 100 µM |
| C[C@H](NP(=O)(N[C@@H](C)C(=O)OCC(C)(C)C)OC[C@H]1O[C@@H](n2cnc(C(N)=O)n2)[C@H](O)[C@@H]1O)C(=O)OCC(C)(C)C |  |  |  |  |  |  | pEC50 ([13]; Huh-7, read-out: ED50 (the source's name)): < 4.00; CC50 ([14]; human, huh-7, read-out: ED50 (the source's name)): > 100 µM |
| NC(=O)c1ncn([C@@H]2O[C@H](CO)[C@@H](O)[C@H]2O)c1N [ACADESINE] | > 100 µM | 3.68 | 3.78 | ≤ 3.60 |  |  | pEC50 [1]: < 4.00; pIC50 [11]: ≤ 3.60; pEC50 [3]: < 4.00; pEC50 [4]: < 4.00; pEC50 [5]: < 4.00 |
| CCCCCc1ccc(-c2cc3cn([C@H]4C[C@H](O)[C@@H](CO)O4)c(=O)nc3o2)cc1 [CF1743] | ≥ 20 µM |  |  |  |  |  |  |
